Source: ChEMBL document CHEMBL1146064, “Design, synthesis, and biological evaluation of semicarbazide-sensitive amine oxidase (SSAO) inhibitors with anti-inflammatory activity” (J Med Chem, 2006)

Key:
[1] = target: T1, Amine oxidase [copper-containing] 3 (Rattus norvegicus, UniProt O08590); assay: Inhibition of SSAO in rat lung
T1 sequence (O08590 whole entry): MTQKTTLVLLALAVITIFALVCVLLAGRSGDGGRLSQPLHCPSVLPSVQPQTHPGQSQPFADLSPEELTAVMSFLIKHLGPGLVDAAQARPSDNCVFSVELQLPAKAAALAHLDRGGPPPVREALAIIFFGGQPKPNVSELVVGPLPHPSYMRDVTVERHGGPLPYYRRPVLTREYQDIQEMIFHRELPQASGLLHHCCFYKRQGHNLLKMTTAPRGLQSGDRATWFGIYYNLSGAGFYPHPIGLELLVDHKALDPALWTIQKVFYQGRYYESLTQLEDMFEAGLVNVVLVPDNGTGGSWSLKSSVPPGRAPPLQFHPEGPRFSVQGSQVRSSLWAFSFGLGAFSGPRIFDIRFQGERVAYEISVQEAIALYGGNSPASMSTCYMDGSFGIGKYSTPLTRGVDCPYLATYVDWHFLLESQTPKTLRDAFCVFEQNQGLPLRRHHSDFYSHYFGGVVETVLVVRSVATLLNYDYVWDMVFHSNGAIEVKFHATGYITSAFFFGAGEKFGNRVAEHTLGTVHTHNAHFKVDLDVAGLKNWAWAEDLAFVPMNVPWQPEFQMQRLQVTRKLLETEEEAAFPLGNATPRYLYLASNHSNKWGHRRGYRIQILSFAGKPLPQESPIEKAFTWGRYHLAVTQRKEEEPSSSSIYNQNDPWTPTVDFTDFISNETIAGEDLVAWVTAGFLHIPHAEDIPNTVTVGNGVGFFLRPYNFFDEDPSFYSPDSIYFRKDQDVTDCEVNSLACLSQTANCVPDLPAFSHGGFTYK
Method in brief: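 Enzyme source is a rat lung homogenate: tissue homogenized 1:20 (w/v) in 10 mM potassium phosphate pH 7.8, then spun at 10000g for 10 min at 4 °C. Reaction stopped with citric acid, toluene/ethyl acetate extract counted by scintillation. IC50 taken from background-corrected dose-response curves (10^-3 to 10^-10 M).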

[2] = target: T2, Amine oxidase [flavin-containing] A (Homo sapiens, UniProt P21397); assay: Inhibition of recombinant human MAO-A
T2 sequence (P21397 whole entry): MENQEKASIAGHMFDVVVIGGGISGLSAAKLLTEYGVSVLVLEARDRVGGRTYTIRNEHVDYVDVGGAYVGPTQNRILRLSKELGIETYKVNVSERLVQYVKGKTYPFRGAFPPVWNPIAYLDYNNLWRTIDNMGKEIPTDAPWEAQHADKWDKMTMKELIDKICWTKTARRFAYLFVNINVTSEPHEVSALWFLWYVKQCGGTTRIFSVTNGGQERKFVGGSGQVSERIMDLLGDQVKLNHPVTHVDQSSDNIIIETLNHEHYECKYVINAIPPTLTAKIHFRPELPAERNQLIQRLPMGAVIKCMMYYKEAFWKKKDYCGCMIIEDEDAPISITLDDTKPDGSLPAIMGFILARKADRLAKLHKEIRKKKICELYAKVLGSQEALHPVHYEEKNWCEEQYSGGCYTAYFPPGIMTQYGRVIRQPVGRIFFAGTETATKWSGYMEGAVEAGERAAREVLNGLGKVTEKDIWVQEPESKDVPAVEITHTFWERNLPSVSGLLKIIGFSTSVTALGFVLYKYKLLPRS
Method in brief: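 Recombinant human MAO-A measured with a coupled colorimetric assay. IC50 fitted from inhibition curves over 10^-3 to 10^-10 M inhibitor.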

[3] = target: T3, Amine oxidase [flavin-containing] B (Homo sapiens, UniProt P27338); assay: Inhibition of recombinant human MAO-B
T3 sequence (P27338 whole entry): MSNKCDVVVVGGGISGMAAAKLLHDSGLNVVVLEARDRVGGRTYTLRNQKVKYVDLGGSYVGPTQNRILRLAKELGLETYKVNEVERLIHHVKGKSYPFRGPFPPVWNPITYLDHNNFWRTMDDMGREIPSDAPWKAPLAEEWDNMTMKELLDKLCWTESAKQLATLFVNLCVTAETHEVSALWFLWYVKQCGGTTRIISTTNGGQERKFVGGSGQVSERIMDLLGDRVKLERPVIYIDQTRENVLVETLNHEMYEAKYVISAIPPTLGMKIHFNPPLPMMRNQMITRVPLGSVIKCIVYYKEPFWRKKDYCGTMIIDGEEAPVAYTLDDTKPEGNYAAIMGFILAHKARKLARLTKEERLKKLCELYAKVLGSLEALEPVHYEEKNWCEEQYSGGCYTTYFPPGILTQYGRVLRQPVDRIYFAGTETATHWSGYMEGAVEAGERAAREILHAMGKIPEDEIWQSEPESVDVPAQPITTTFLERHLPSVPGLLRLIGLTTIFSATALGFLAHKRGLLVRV

[4] = Half life in Sprague-Dawley rat at 5 mg/kg, po; assay type: ADME, organism-based; parameters: dose 5 mg/kg, route oral; conditions: in vivo
Method in brief: (§1)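 Single oral dose of 5.0 mg/kg given to cannulated female Sprague Dawley rats, then plasma concentrations followed over time. Parameters come from noncompartmental analysis and are reported as mean ± SD (n = 3).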

[5] = Tmax in Sprague-Dawley rat at 5 mg/kg, po; assay type: ADME, organism-based; parameters: dose 5 mg/kg, route oral; conditions: in vivo; method in brief: as §1
[6] = Cmax in Sprague-Dawley rat at 5 mg/kg, po; assay type: ADME, organism-based; parameters: dose 5 mg/kg, route oral; conditions: in vivo; method in brief: as §1
[7] = AUC in Sprague-Dawley rat at 5 mg/kg, po; assay type: ADME, organism-based; parameters: dose 5 mg/kg, route oral; conditions: plasma; method in brief: as §1
[8] = AUC (infinity) in Sprague-Dawley rat at 5 mg/kg, po; assay type: ADME, organism-based; parameters: time infinity, dose 5 mg/kg, route oral; conditions: plasma; method in brief: as §1

IC50 [1] [nM] | Structure (SMILES) | further results
> 1000 | C=C(CNNC(C)C)c1ccc(F)cc1 | 
1.7 | C=C(CNNC)c1ccc(F)cc1 | 
2 | C=C(CNN)c1ccccc1.Cl | IC50 [2]: 1300 nM; IC50 [3]: 71000 nM; half-life [4]: 11.3 h; Tmax [5]: 0.5 h; Cmax [6]: 366 ng/mL; AUC [7]: 1340 ng·h/mL; AUC(0-inf) [8]: 3310 ng·h/mL
6.1 | C=C(CNN)c1ccc(F)cc1 | IC50 [2]: 6000 nM
3 | C=C(CNN)c1ccc(Cl)cc1 | 
> 1000 | C=C(CN(N)Cc1ccccc1)c1ccc(F)cc1 | 
> 1000 | C=C(CNNCc1ccccc1)c1ccc(F)cc1 | 
2.3 | C=C(CNNCC)c1ccc(F)cc1 | 
240 | C=C(CN(C)N)c1ccc(F)cc1 | 
4 | C=C(CNN)c1ccccc1C | IC50 [2]: 2000 nM; IC50 [3]: 90000 nM
5 | NNC/C(=C/F)c1ccccc1 | 
630 | C=C(CN(N)CC)c1ccc(F)cc1 | 
420 | C=C(CN(N)C(C)C)c1ccc(F)cc1 | 
